The target of the experiment is T1, wild-type mouse Shp2 catalytic domain (Mus musculus, UniProt P35235).
T1 sequence (P35235 224-539): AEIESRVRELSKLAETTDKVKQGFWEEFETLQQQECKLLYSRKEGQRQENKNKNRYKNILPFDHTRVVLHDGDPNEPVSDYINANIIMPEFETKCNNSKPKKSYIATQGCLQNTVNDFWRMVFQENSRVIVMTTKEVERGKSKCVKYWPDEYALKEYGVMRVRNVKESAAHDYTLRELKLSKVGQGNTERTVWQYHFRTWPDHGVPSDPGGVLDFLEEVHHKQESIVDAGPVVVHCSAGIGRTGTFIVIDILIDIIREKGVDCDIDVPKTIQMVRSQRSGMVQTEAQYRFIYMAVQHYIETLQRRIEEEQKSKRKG
Kind of experiment: PTP inhibition assay with pNPP, wild-type Shp2 catalytic domain. In kind it is biochemical. Conditions: 120 min incubation. In outline: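 Catalytic-domain PTP (50 nM) was preincubated with test compound or vehicle for 120 min at 37 °C in PTP buffer (50 mM 3,3-dimethyl glutarate pH 7.0, 1 mM EDTA, 50 mM NaCl). It was then assayed at 37 °C with pNPP at the enzyme's previously determined KM, quenched with 5 M NaOH and read at 405 nm. Activity was normalized to controls, and IC50 came from a four-parameter logistic fit. For Shp2, β-mercaptoethanol (250 μM–1 mM) was also tested at 500 nM compound.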

fluorescein: the “Shp2 inhibition (structure–activity comparison, Figure 2A)” value is recorded as “lack of Shp2 inhibition”.

For the origin of these results see article PMC4303306 (Biochemistry, 2014).
